Reference: ChEMBL document CHEMBL1139354, “New derivatives of farnesylthiosalicylic acid (salirasib) for cancer treatment: farnesylthiosalicylamide inhibits tumor growth in nude mice models” (J Med Chem, 2009)
The source made the active and inactive calls. The calls are words filed in the database; no cut-off is given here.

Columns and labels:
[1] = AUC (0 to infinity) in Sprague-Dawley rat at 40 mg/kg, po; assay type: ADME, organism-based; set-up: time infinity, dose 40 mg/kg, route oral; conditions: plasma
PANC-1 [2] = test: Cytotoxicity against human PANC1 cells after 5 to 7 days; assay type: functional, cell-based
How it was run: (§1)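 U87 or Panc-1 cells were seeded at 5000 per well in DMEM/10% FCS and grown 24 h. Cells were then exposed to 6.25-100 µM in medium with 0.1% DMSO, or to vehicle. After 5-7 days cells were counted directly and IC50 was read from growth curves (2 independent experiments, n = 8, mean ± SD).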

[3] = Cytotoxicity against human U87 cells after 5 to 7 days; assay type: functional, cell-based, U-87MG ATCC; conditions: U-87 MG; how it was run: as §1
[4] = Elimination half life in Sprague-Dawley rat at 40 mg/kg, po; assay type: ADME, organism-based; set-up: dose 40 mg/kg, route oral; conditions: in vivo
[5] = Cmax in Sprague-Dawley rat at 40 mg/kg, po; assay type: ADME, organism-based; set-up: dose 40 mg/kg, route oral; conditions: in vivo
[6] = Effect on Ras signaling in human U87 cells assessed as inhibition of KRas-GTP level at 50 uM after 24 hrs by immunoblot method; assay type: functional, cell-based; conditions: U-87MG ATCC
How it was run: (§2)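 Cells were seeded at 1.5 × 10⁶ per 10-cm dish, grown 24 h, then exposed to 50 µM or 0.1% DMSO for 24 h. Lysates in Tris pH 7.6/MgCl2/NaCl/NP40/DTT buffer went through a GST-Raf-RBD pull-down, followed by immunoblots with pan-Ras or isoform-specific antibodies. Bands were detected by ECL and quantified by densitometry. Inhibition was calculated as control active-Ras % minus treated active-Ras % (mean ± SD).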

PANC-1 [7] = test: Effect on Ras signaling in human PANC1 cells assessed as inhibition of KRas-GTP level at 50 uM after 24 hrs by immunoblot method; assay type: functional; conditions: PANC-1, 24 h; how it was run: as §2
PANC-1 [8] = test: Effect on Ras signaling in human PANC1 cells assessed as inhibition of total Ras-GTP level at 50 uM after 24 hrs by immunoblot method; assay type: functional; conditions: PANC-1, 24 h; how it was run: as §2
[9] = Effect on Ras signaling in human U87 cells assessed as inhibition of NRas-GTP level at 50 uM after 24 hrs by immunoblot method; assay type: functional, cell-based; conditions: U-87MG ATCC; how it was run: as §2
PANC-1 [10] = test: Effect on Ras signaling in human PANC1 cells assessed as inhibition of NRas-GTP level at 50 uM after 24 hrs by immunoblot method; assay type: functional; conditions: PANC-1, 24 h; how it was run: as §2
[11] = Effect on Ras signaling in human U87 cells assessed as inhibition of total Ras-GTP level at 50 uM after 24 hrs by immunoblot method; assay type: functional, cell-based; conditions: U-87MG ATCC; how it was run: as §2
PANC-1 [12] = test: Effect on Ras signaling in human PANC1 cells assessed as decrease in phospho-AKT level at 50 uM after 24 hrs by immunoblot method; assay type: functional, cell-based
How it was run: (§3)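 Cells were seeded at 1.5 × 10⁶ per 10-cm dish, grown overnight in 10% FCS, then treated with 50 µM or 0.1% DMSO for 24 h. Lysates in Tris pH 7.6/MgCl2/NaCl/NP40/DTT buffer were immunoblotted for phospho-ERK1/2 and phospho-Akt, with β-tubulin as loading reference. Detection was by ECL.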

[13] = Cmax in Sprague-Dawley rat at 100 mg/kg, po; assay type: ADME, organism-based; set-up: dose 100 mg/kg, route oral; conditions: in vivo
How it was run: (§4)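 Male Sprague-Dawley rats (275-285 g) given a single oral dose of 100 mg/kg in corn oil. Arterial blood was taken under anesthesia at 10-330 min (4 animals per time point). Plasma was protein-precipitated with acetonitrile, propranolol served as internal standard, and samples were run on isocratic C18 LC-MS/MS (calibration 1-2500 ng/mL). Parameters came from a noncompartmental fit of the mean concentration-time data.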

[14] = Effect on Ras signaling in human U87 cells assessed as decrease in phospho-AKT level at 50 uM after 24 hrs by immunoblot method; assay type: functional, cell-based; conditions: U-87MG ATCC; how it was run: as §3
PANC-1 [15] = test: Antitumor activity against human PANC1 cells xenografted CD1-Nu mouse at 100 mg/kg, po daily assessed as decrease in tumor weight after 18 days
U-87MG ATCC = test: Antitumor activity against human U87 cells xenografted CD1-Nu mouse at 100 mg/kg, po twice daily assessed as increase tumor volume after 9 days; assay type: functional, organism-based; set-up: dose 100 mg/kg
How it was run: (§5)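 Nude mice under ketamine/xylazine received 5 × 10⁵ U87 cells into the striatum (1 µL/min for 5 min). Gd-DTPA contrast MRI on day 4 confirmed tumors and mice were grouped by size. From day 5 they received 100 mg/kg orally twice a day in corn oil, or vehicle. Tumor volumes were read from T1-weighted follow-up MRI. Normalized growth was taken as (follow-up volume − initial volume)/initial volume (n = 7, Mann-Whitney).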

[16] = Elimination half life in Sprague-Dawley rat at 100 mg/kg, po; assay type: ADME, organism-based; set-up: dose 100 mg/kg, route oral; conditions: in vivo; how it was run: as §4
PANC-1 [17] = test: Effect on Ras signaling in human PANC1 cells assessed as decrease in phospho-ERK level at 50 uM after 24 hrs by immunoblot method; assay type: functional, cell-based; how it was run: as §3
[18] = Antitumor activity against human U87 cells xenografted CD1-Nu mouse at 100 mg/kg, po twice daily assessed as inhibition of tumor growth after 9 days; assay type: functional, U-87MG ATCC; conditions: U-87 MG, 216 h; how it was run: as §5
[19] = AUC (0 to infinity) in Sprague-Dawley rat at 100 mg/kg, po; assay type: ADME, organism-based; set-up: time infinity, dose 100 mg/kg, route oral; conditions: plasma; how it was run: as §4
[20] = Effect on Ras signaling in human U87 cells assessed as decrease in phospho-ERK level at 50 uM after 24 hrs by immunoblot method; assay type: functional, cell-based; conditions: U-87MG ATCC; how it was run: as §3
[21] = Antitumor activity against human U87 cells xenografted CD1-Nu mouse at 100 mg/kg, po twice daily assessed as inhibition of tumor growth after 4 days; assay type: functional, U-87MG ATCC; conditions: U-87 MG, 96 h; how it was run: as §5
[22] = Effect on Ras signaling in human U87 cells assessed as inhibition of HRas-GTP level at 50 uM after 24 hrs by immunoblot method; assay type: functional, cell-based; conditions: U-87MG ATCC; how it was run: as §2

Structure (SMILES) | IC50 (PANC-1 [2]) [µM] | IC50 [3] [µM] | inhibition [6] [%] | inhibition at 50 µM (PANC-1 [7]) [%] | inhibition at 50 µM (PANC-1 [8]) [%] | inhibition [9] [%] | inhibition at 50 µM (PANC-1 [10]) [%] | inhibition [11] [%] | other results
CC(C)=CCC/C(C)=C/CC/C(C)=C/CSc1ccccc1C(=O)O [SALIRASIB] | 35 | 50 | – | – | – | – | – | – | AUC(0-inf) [1]: 6210 ng·h/mL; half-life [4]: 2.36 h; Cmax [5]: 2160 ng/mL
CC(C)=CCC/C(C)=C/CC/C(C)=C/CSc1ccccc1C(=O)OC(C)C | 70 | 52 | – | – | – | – | – | – | –
CC(C)=CCC/C(C)=C/CC/C(C)=C/CSc1ccccc1C(=O)OCc1ccccc1 | 95 | 30 | – | – | – | – | – | – | –
COC(=O)c1ccccc1SC/C=C(\C)CC/C=C(\C)CCC=C(C)C | 30 | 10 | 23.8 | 11.9 | 5.3 | 18.7 | – | – | –
CNC(=O)c1ccccc1SC/C=C(\C)CC/C=C(\C)CCC=C(C)C | 10 | 18 | 32.6 | 52 | 39.7 | 22.5 | 18.8 | 34.7 | –
COCOC(=O)c1ccccc1SC/C=C(\C)CC/C=C(\C)CCC=C(C)C | 12 | 10 | 4.8 | 19.9 | 2.6 | 5.1 | – | – | –
CC(C)=CCC/C(C)=C/CC/C(C)=C/CSc1ccccc1C(N)=O | 20 | 10 | 50.8 | 56 | 37.4 | 37.3 | 8.6 | 33 | Activity (PANC-1 [12]): inactive; Cmax [13]: 371 ng/mL; Activity [14]: Active; Activity (PANC-1 [15]): Active; Activity (U-87MG ATCC): Active; half-life [16]: 5.23 h; Activity (PANC-1 [17]): inactive; inhibition in vivo at 100 mg/kg [18]: 50%; AUC(0-inf) [19]: 1810 ng·h/mL; Activity [20]: Active; inhibition in vivo at 100 mg/kg [21]: 80%
CC(C)=CCC/C(C)=C/CC/C(C)=C/CSc1ccccc1C(=O)N(C)C | 22 | 20 | 28 | 48 | 38.6 | 41 | 13.6 | 45.4 | inhibition [22]: 14%
